Results taken from PMC6349029 (Bioorganic & medicinal chemistry letters, 2018).

How the values were obtained:
TRPC6 = conditions: cited from earlier work
TRPC5 channel = biological target: T1, TRPC5 channel (Homo sapiens, UniProt Q9UL62); assay: TRPC5 % inhibition at single concentration, Syncropatch; type: cell-based; conditions: read-out: % inhibition at 3 μM, Table 3
T1 sequence (Q9UL62 1-973): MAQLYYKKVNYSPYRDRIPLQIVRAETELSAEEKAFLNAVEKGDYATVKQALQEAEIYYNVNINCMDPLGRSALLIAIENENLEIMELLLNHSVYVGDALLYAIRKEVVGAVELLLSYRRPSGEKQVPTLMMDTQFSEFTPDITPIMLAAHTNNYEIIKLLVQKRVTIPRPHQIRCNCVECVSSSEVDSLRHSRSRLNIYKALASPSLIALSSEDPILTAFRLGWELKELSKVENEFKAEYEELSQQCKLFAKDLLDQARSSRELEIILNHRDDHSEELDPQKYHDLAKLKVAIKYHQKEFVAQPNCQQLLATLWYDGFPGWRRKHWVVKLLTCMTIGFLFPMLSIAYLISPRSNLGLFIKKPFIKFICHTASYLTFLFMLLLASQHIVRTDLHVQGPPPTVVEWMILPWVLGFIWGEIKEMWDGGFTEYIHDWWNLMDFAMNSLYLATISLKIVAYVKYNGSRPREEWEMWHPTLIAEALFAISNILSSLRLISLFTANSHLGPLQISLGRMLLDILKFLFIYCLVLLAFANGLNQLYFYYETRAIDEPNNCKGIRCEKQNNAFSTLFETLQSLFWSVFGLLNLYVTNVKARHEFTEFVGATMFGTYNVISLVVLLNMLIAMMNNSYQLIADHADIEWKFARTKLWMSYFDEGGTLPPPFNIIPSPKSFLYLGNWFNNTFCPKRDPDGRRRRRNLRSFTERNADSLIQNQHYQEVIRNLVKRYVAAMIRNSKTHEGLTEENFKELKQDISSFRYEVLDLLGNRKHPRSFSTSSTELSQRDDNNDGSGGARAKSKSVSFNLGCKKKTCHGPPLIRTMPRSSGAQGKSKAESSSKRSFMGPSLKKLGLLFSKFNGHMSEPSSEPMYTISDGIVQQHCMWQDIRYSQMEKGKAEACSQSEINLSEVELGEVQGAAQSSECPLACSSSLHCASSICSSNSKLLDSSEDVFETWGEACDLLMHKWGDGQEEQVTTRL
Summary of the method: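 Automated patch-clamp (Syncropatch) first-pass screen of TRPC5 channel block. Each test compound was run at one concentration (3 μM) in a single well. Values were normalised so that the furfuryl-amine reference analogue's inhibition at 3 μM equals 100%. A reference inhibitor and DMSO served as controls on every plate. Recordings came from at least one session over two assay plates.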

[1] = system: animal models of kidney disease; conditions: previously shown; cited from earlier work
TRPC4 = conditions: cited from earlier work
kidney filter = conditions: in vivo animal model; cited from earlier work

Row | SMILES | selectivity for TRPC5 over TRPC6 (TRPC6) | inhibition at 3 µM (TRPC5 channel) | activity in animal models of kidney disease [1] | selectivity for TRPC5 over TRPC4 (TRPC4) | protection of the kidney filter (kidney filter)
1 | c1ccc(Cn2c(NCc3ccco3)nc3ccccc32)cc1 [Compound 2] | selective | 100% | active | selective | –
2 | Fc1ccc(Cn2c(NCc3ccco3)nc3ccccc32)cc1 [Compound 6o] | – | 167% | – | – | –
3 | Cc1cc(N2CCCCC2)nc2ccccc12 [ML204] | – | – | – | – | protect the kidney filter
